Measured values as given in ChEMBL document CHEMBL4808163, “Benzothiazolyl and Benzoxazolyl Hydrazones Function as Zinc Metallochaperones to Reactivate Mutant p53” (J Med Chem, 2021).
Calls of active or inactive are those of the source. The rule behind the calls is not given here.

Key:
[1] = Induction of Zinc-dependent p53 R175H mutant refolding by assessing wild type conformation
How it was run: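 Cells grown on coverslips and treated, fixed in 4% paraformaldehyde 10 min, permeabilized in 0.5% Triton X-100 5 min. Stained overnight with conformation-specific antibodies PAB1620 (1:50, wild-type fold) and PAB240 (1:400, misfolded/unfolded), then goat anti-mouse IgG secondary for 40 min.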

[2] = system: NCI-H1299; assay: Induction of ROS production in human H1299 cells at 0.75 uM incubated for 24 hrs by CellRox green based fluorescence flow cytometry relative to ZMC1; format: functional
[3] = Binding affinity to Zn(II)+ incubated for 60 mins using FluoZin-3 by fuorescence assay
[4] = system: TOV112D; assay: Growth inhibition of human TOV112D cells harbouring p53 R175H mutant incubated for 3 days by MTS assay; format: functional, cell-based; conditions: 72 h
[5] = biological target: Mu-type opioid receptor (Homo sapiens, UniProt P35372); assay: Displacement of [3H]DAMGO from human recombinant mu receptor at 10 uM after 120 mins by scintillation counting analysis relative to control; conditions: probe [3H]DAMGO
[6] = biological target: 5-hydroxytryptamine receptor 2A (Homo sapiens, UniProt P28223); assay: Displacement of [125I]+/-DOI from human recombinant 5-HT2A receptor at 10 uM after 60 mins by scintillation counting analysis relative to control; conditions: recombinant human 5-HT2A receptor, probe [125I]+/-DOI
[7] = biological target: hERG (KCNH2) (Homo sapiens, UniProt Q12809); assay: Displacement of [3H]-dofetilide from human recombinant ERG at 10 uM relative to control; conditions: probe [3H]-dofetilide
[8] = biological target: Sodium-dependent noradrenaline transporter (Homo sapiens, UniProt P23975); assay: Displacement of [3H]nisoxetine from recombinant human norepinephrine transporter at 10 uM incubated for 120 mins by radiometric scintillation analysis relative to control; format: ADME; conditions: probe [3H]nisoxetine
[9] = system: Sodium channel site 2; assay: Displacement of [3H]batrachotoxinin from rat Sodium channel site 2 at 10 uM incubated for 60 mins by radiometric scintillation analysis relative to control; conditions: rat sodium channel site 2, probe [3H]batrachotoxinin
[10] = Binding affinity to Zn(II)+ incubated for 60 mins using RhodZin-3 by fuorescence assay
[11] = system: NCI-H460; assay: Cytotoxicity against human NCI-H460 cells harbouring p53 wild type; format: functional, cell-based
How it was run: (§1)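 5000 cells/well seeded; serial compound dilutions added next day at about 50% confluence. Growth read by MTS or Calcein AM after 3 days. Three independent experiments, each in triplicate; significance by Student's t test.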

[12] = system: NCI-H1299; assay: Cytotoxicity against p53-null human H1299 cells; format: functional, cell-based; how it was run: as §1
[13] = Apparent permeability in human Caco-2 cells at 5 uM measured up to 90 mins by LC-MS/MS analysis; format: ADME, cell-based
[14] = Ratio of EC50 for test compound to EC50 for ZMC1 for growth inhibition of human TOV-112D cells harbouring p53 R175H mutant incubated for 3 days by MTS assay; format: functional, TOV112D; conditions: time 3 day
[15] = Toxicity in mouse assessed as maximum tolerated dose; conditions: in vivo
How it was run: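 Acute single-dose test in NCr nu/nu nude mice aged 8–12 weeks, 5 mice per dose. One intraperitoneal injection was given, then health, behaviour and body weight were monitored.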

[16] = system: TOV112D; assay: Anticancer activity against human TOV112D cells harbouring p53 R175H mutant xenografted NCr nu/nu mouse assessed as tumor growth inhibition at 5.73 mg/kg, ip relative to control; format: functional; conditions: read-out: TGI
How it was run: (§2)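 Tumors (five per group) were grown to 50 mm³, then the compound was given ip daily. Dimensions were measured every other day, with volume = L × W² × π/6. Significance was tested by Student's t test.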

[17] = Stability in simulated gastric fluid assessed as parent compound remaining measured after 7 hrs at room temperature; format: ADME; conditions: read-out: Stabilty
How it was run: (§3)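 Incubation in simulated gastric fluid (pH 1–2) at room temperature (~23 °C) or 37 °C. Parent compound remaining quantified by HPLC at 220 and 254 nm, with peak identity confirmed by LC–MS.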

[18] = system: TOV112D; assay: Anticancer activity against human TOV112D cells harbouring p53 R175H mutant xenografted NCr nu/nu mouse assessed as tumor growth inhibition at 5 mg/kg, ip relative to control; format: functional; conditions: read-out: TGI; how it was run: as §2
[19] = Toxicity in NCr nu/nu mouse assessed as change in body weight loss up to 30 mg/kg, ip; format: organism-based; conditions: in vivo
How it was run: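 NCr nu/nu mice, 8–12 weeks old, 5 per dose, given a single intraperitoneal injection for acute maximum tolerated dose testing. Health, behavior and body weight monitored afterward.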

[20] = system: MDA-MB-468; assay: Anticancer activity against human MDA-MB-468 cells harbouring p53 R273H mutant xenografted NCr nu/nu mouse assessed as tumor growth inhibition at 5.73 mg/kg, ip relative to control; format: functional, organism-based
How it was run: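 MDA-MB-468 xenografts (6 × 10⁶ cells/site) in NCr nu/nu nude mice, five tumors per group, grown to 50 mm³, then dosed ip daily. Tumor length and width measured every other day; volume = L × W² × π/6. Growth versus control compared by Student's t test.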

[21] = Stability in simulated gastric fluid assessed as parent compound remaining measured at 37 degC; format: ADME; conditions: simulated gi fluid; how it was run: as §3
[22] = Stability in simulated gastric fluid assessed as parent compound remaining measured after 6 hrs at room temperature; format: ADME; conditions: read-out: Stabilty; how it was run: as §3
[23] = Growth inhibition of human TOV112D cells harbouring p53 R175H mutant incubated for 3 days combination with 5 Gy radiation by MTS assay; format: functional, cell-based; conditions: TOV-112D, 72 h
How it was run: (§4)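 5000 cells per well seeded to reach 50% confluence the next day, then given serial dilutions of compound; line 1 cells also received 5 Gy γ-irradiation, line 2 cells also received etoposide (level not stated). Growth read by MTS or Calcein AM after 3 days (72 h). EC50 taken from dilution curve; three independent experiments, each in triplicate, Student's t test.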

[24] = Binding affinity to Cu(II)+ using CuSO4
[25] = Growth inhibition of human TOV112D cells harbouring p53 R175H mutant incubated for 3 days combination with etoposide by MTS assay; format: functional, cell-based; conditions: TOV-112D, 72 h; how it was run: as §4

Sodium-dependent noradrenaline transporter, sequence (P23975 whole entry): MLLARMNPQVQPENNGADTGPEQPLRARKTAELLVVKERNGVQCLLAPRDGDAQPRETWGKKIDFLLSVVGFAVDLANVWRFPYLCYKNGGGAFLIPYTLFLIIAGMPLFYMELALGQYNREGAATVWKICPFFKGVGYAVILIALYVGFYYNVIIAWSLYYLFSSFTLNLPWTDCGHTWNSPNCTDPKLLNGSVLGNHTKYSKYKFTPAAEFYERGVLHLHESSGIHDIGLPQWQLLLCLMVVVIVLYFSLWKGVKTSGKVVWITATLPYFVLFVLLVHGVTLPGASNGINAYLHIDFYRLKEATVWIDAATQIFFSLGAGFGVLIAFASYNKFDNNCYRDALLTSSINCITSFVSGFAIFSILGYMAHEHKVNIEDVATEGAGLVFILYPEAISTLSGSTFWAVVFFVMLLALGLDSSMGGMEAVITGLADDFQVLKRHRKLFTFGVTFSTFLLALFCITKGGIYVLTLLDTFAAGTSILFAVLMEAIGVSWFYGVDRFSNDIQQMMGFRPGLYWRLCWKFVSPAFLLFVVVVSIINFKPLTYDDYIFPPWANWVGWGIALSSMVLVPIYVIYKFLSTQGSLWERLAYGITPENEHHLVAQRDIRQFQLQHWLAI
Mu-type opioid receptor, sequence (P35372 whole entry): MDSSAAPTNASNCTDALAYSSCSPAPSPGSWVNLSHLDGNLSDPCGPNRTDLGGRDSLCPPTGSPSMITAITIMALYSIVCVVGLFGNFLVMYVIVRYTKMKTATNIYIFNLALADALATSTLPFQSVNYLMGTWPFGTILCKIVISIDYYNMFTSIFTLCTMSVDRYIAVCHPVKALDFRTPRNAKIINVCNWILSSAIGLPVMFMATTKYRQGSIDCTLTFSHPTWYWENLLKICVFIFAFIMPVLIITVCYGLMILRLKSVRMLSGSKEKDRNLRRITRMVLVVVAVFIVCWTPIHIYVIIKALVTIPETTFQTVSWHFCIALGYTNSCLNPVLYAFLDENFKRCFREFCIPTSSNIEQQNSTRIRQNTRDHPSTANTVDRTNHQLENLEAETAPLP
5-hydroxytryptamine receptor 2A, sequence (P28223 whole entry): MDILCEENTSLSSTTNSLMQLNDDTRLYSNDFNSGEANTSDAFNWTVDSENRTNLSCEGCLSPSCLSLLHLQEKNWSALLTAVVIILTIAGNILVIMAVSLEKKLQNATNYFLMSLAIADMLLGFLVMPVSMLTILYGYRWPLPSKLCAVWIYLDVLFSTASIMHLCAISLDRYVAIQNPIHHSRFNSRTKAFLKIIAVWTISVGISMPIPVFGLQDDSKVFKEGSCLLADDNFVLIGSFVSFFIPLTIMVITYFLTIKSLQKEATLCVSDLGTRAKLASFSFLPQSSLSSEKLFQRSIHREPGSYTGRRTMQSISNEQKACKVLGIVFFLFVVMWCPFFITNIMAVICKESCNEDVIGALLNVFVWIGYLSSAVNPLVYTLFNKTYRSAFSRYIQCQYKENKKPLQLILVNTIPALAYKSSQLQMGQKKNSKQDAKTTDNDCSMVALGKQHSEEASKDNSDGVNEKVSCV
hERG (KCNH2), sequence (Q12809 whole entry): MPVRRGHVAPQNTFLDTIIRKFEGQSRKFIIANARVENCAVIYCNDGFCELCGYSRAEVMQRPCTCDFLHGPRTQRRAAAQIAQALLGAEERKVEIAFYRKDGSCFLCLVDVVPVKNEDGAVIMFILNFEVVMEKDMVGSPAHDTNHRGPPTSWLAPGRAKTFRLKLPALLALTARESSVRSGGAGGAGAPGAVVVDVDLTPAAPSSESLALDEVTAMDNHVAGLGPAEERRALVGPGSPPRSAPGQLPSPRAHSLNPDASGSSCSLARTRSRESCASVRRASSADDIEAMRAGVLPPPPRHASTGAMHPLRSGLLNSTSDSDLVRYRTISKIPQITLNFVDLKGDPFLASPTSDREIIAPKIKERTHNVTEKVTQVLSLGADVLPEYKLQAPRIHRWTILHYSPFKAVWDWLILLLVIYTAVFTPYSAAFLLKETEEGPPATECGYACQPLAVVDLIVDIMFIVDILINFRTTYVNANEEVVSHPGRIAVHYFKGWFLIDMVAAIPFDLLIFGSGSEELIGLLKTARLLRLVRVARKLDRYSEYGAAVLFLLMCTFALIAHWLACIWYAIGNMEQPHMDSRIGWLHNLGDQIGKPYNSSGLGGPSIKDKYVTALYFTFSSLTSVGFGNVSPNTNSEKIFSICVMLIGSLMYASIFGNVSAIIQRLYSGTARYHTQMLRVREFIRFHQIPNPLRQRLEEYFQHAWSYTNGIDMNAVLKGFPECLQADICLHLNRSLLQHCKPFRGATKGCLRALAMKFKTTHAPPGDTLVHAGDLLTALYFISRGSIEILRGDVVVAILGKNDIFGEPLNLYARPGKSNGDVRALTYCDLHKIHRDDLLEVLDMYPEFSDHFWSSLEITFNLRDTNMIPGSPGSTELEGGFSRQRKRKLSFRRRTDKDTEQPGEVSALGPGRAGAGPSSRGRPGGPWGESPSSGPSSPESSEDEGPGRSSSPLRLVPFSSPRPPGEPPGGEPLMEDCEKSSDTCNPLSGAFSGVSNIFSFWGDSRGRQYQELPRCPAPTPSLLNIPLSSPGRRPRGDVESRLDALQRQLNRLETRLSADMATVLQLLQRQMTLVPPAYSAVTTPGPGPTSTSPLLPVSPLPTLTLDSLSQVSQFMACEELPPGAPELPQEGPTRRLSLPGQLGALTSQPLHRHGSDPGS

Row | Compound | Activity [1] | Ratio [2] | Kd [3] [nM] | EC50 [4] [nM] | inhibition at 1 h, 10 µM [6] [%] | inhibition at 10 µM [7] [%] | inhibition at 2 h, 10 µM [8] [%] | inhibition at 1 h, 10 µM [9] [%] | also measured
1 | COC/C(=N\Nc1nc2ccccc2s1)c1ccccn1 | Active | 0.9 | 197 |  |  |  |  |  | 
2 | C/C(=N\Nc1nc2ccccc2n1C)c1ccccn1 | Active |  |  | 4 | 46 | 86 | 61 | 7 | inhibition at 2 h, 10 µM [5]: 48%
3 | CC(C)(C)/C(=N\NC(=S)N1CCC1)c1ccccn1 | inactive | 0.7 |  |  |  |  |  |  | Kd [10]: Not Active
4 | C/C(=N\NC(=S)N1CCC1)c1ncccc1C | inactive |  |  |  |  |  |  |  | 
5 | C/C(=N\NC(=S)NC1CCN(c2ccccn2)CC1)c1ccccn1 | inactive |  |  |  |  |  |  |  | Kd [10]: Not Active
6 | C/C(=N\Nc1nc2ccccc2o1)c1ccccn1 | Active |  |  | 6 |  | 21 | 21 | 12 | inhibition at 2 h, 10 µM [5]: 2%; Activity [11]: inactive; Activity [12]: inactive
7 | C/C(=N\NC(=S)N(C)C)c1ccccn1 | Active | 1.3 |  | 1 |  |  |  |  | Papp at […], 5 µM [13]: 7.3 ×10⁻⁶ cm/s; Ratio EC50 [14]: 0.2; Kd ([10]; read-out: Kd): 25.6 nM
8 | C/C(=N\Nc1nc2ccccc2n1C)c1ncccn1 | inactive | 1.6 | 54 |  | 11 | 77 | -2 | 12 | inhibition at 2 h, 10 µM [5]: 41%
9 | C/C(=N\Nc1nc2ccccc2s1)c1cc(OCCO)ccn1 | inactive | 2.8 | 22 |  |  |  |  |  | 
10 | C/C(=N\Nc1nc2ccccc2s1)c1ncccn1 | inactive | 1.2 | 79 |  | 3 | -2 | 84 | 2 | inhibition at 2 h, 10 µM [5]: 4%
11 | COCCOc1ccc2nc(N/N=C(\C)c3ccccn3)sc2c1 | Active | 2.4 | 81 |  |  |  |  |  | Kd ([10]; read-out: Kd): 386 nM
12 | C/C(=N\NC(=S)N1CCC1)c1cc(N(C)C)ccn1 | inactive |  |  | 8 |  |  |  |  | 
13 | C/C(=N\NC(=S)N1CCC1)c1ccccn1 | Active |  |  |  |  |  |  |  | MTD [15]: 5 mg/kg; inhibition in vivo at 5.73 mg/kg [16]: 63%; Papp at […], 5 µM [13]: 4.4 ×10⁻⁶ cm/s; remaining at 7 h [17]: 22%
14 | C/C(=N\NC(=S)N1CCC1)c1cnccn1 | Active | 2 |  |  |  |  |  |  | Ratio EC50 [14]: 4.5; Kd ([10]; read-out: Kd): 99.4 nM
15 | C/C(=N\Nc1nc2ccccc2o1)c1cc(OCCN(C)C)ccn1 | Active | 1.4 | 47 | 53 | 32 | 51 | -25 | 21 | inhibition at 2 h, 10 µM [5]: 0%; inhibition in vivo at 5.73 mg/kg [16]: 56%; Ratio EC50 [14]: 5.6
16 | C/C(=N\Nc1nc2ccccc2n1CCN1CCOCC1)c1ccccn1 | Active |  | 71 | 51 | 100 | 76 | -7 | 50 | inhibition in vivo at 5.73 mg/kg [16]: 59%
17 | C/C(=N\Nc1nc2ccccc2n1CCN(C)C)c1ccccn1 | Active | 1.6 | 61 | 42 |  |  |  |  | Ratio EC50 [14]: 5.2
18 | C/C(=N\Nc1nc2ccccc2s1)c1ccccn1 | Active |  |  | 55 | 96 | 19 | 101 | 101 | inhibition at 2 h, 10 µM [5]: 13%; inhibition in vivo at 5 mg/kg [18]: 72%; Activity [11]: inactive; Activity [19]: Non-Toxic; TGI [20]: inactive; Activity [12]: inactive
19 | C/C(=N\NC(=S)N1CCC1)c1ccccc1 | inactive | 0.9 |  |  |  |  |  |  | Kd [10]: Not Active
20 | C/C(=N\Nc1nc2ccccc2n1CCN1CCC(F)(F)C1)c1ccccn1 | Active |  | 26 | 151 | 92 | 101 | -1 |  | Stabilty [21]: > 82%; remaining at 6 h [22]: > 92%; EC50 [23]: 180 nM; Kd [24]: 0.001 pM; EC50 [25]: 120 nM
21 | CS/C(=N\N=C(/C)c1ccccn1)N1CCC1 | inactive |  |  |  |  |  |  |  | Kd [10]: Not Active
22 | O=C(O)CN(CC(=O)O)CC(=O)O [NITRILOTRIACETIC ACID] |  |  |  |  |  |  |  |  | Kd ([10]; read-out: Kd): 17 nM
23 | C/C(=N\NC(=O)N1CCC1)c1ccccn1 | inactive |  |  | > 10000 |  |  |  |  | 
24 | C/C(=N\Nc1ccc2ccccc2n1)c1ccccn1 | Active |  |  | 141 |  |  |  |  | 
25 | C/C(=N\Nc1nc2ccccc2n1CCN1CCCC1)c1ccccn1 | Active |  | 22 |  | 96 | 88 | 101 | 101 | inhibition in vivo at 5.73 mg/kg [16]: 47%
26 | C/C(=N\Nc1nc2ccccc2s1)c1cc(OCCN(C)C)ccn1 | Active | 2.5 | 55 |  | 76 | 95 | 82 | 36 | inhibition at 2 h, 10 µM [5]: 48%
27 | C/C(=N\NC(=S)N1CCC1)c1cccc(C)n1 | Active |  |  | 132 |  |  |  |  | Kd ([10]; read-out: Kd): 48.3 nM
28 | C/C(=N\Nc1nc2ccccc2s1)c1cc(N(C)C)ccn1 | Active |  |  | 48 |  |  |  |  | 
29 | C/C(=N\Nc1nccn1C)c1ccccn1 | Active | 0.9 | 408 | 445 | 11 | 7 | 4 | 23 | inhibition at 2 h, 10 µM [5]: -2%; inhibition in vivo at 5.73 mg/kg [16]: 57%; Ratio EC50 [14]: 47.1
30 | C/C(=N\Nc1nc2ccccc2s1)c1cc(OCCN2CCN(C)CC2)ccn1 | inactive | 0.9 | 20 |  |  |  |  |  | 
